The list is not random: actives were taken first. Their share in the collection is about 2.5%.
miR122 inh = miR-122 inhibition in Huh7 cells. Huh7 miR-122 Renilla luciferase sensor, 48 h; neutral wells = 0, positive control = 100. actives 0.3% (n = 340,000). activation (reporter increase), % at 12.5 µM;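 active = mean replicate activation score at least 90 and every replicate individually at or above 90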;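 also: higher luciferase means less miR-122 activity so hits act as miR-122 inhibitors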
SIRT5 inh = blocks human SIRT5 desuccinylation of peptide | Purified SirT5, succinyl-peptide AMC, trypsin-coupled fluorescence | AID 652115 | actives 1.1% (n = 330,000) | inhibition, % at 15 µM | Q9NXA8; in the data active = inhibition above about 15%
Target sequence (Q9NXA8 whole entry, looked up): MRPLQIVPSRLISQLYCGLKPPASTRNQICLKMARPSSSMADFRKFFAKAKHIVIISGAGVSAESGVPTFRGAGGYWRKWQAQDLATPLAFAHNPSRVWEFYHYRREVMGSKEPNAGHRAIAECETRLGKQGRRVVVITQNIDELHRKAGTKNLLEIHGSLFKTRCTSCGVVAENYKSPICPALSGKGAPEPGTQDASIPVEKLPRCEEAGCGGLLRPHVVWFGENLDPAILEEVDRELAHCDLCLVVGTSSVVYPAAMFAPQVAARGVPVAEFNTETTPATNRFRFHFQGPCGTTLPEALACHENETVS
FGF22 binding = FGF22 (human) thermal shift binding | Q9HCT0 | recombinant FGF22 thermal shift, SYPRO orange fluorescence; percent of sucrose octasulfate shift, DMSO zero | activity (Tm shift, normalised), % at 9.99 µM | actives 1.5% (n = 340,000) | AID 651658;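 active = mean Tm shift, scaled 0 neutral to 100 positive control, at about 1.3% or above, every replicate too, limit read from the data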
Target sequence (Q9HCT0 whole entry, looked up): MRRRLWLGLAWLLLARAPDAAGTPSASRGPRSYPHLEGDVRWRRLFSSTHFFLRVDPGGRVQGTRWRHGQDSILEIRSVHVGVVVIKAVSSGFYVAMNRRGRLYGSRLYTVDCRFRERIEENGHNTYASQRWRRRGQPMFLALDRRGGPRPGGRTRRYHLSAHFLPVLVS
S100A4 MyoIIA = inhibitors of human S100A4 binding to myosin IIA peptide; P26447; S100A4/TAMRA-MyoIIA peptide fluorescence polarization; inhibition, % at 10.7 µM; actives 0.14% (n = 360,000);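 active = mean inhibition of at least 70% across replicates, with every replicate also reaching that level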
Target sequence (P26447 whole entry, looked up): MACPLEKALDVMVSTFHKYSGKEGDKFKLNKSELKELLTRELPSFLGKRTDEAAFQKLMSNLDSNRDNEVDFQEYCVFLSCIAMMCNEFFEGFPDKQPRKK
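Test system: S100A4 monomer protein; Medium: HEPES pH 7.2 with CaCl2, KCl, NaCl, DTT, Triton; Probe or stimulus: TAMRA-labelled myosin IIA heavy-chain peptide probe, 5 nM; Doses: one dose per compound; Times: polarization read 5 min after assay mix addition, stable 5–60 min; Benchmarks: neutral control DMSO, positive control TFP.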
E-sel inducer = induces E-selectin expression in human endothelial cells; P16581; HUVEC E-selectin immunofluorescence imaging; normalized: neutral wells 0, TNF-alpha wells 100; activation, % at 7.58 µM; actives 0.37% (n = 260,000); AID 686992;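 active = mean E-selectin-positive cell signal at least 10% of the positive control, reached in at least 60% of replicates, without over 20% cell loss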
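Assay system: HUVEC, human umbilical vein endothelial cells / Amount: 3,000 HUVEC/well / Controls: TNF-alpha positive control, DMSO neutral control / Compound dosing: single concentration / Medium: EGM-2 over gelatin coat / Evaluation: percent E-selectin-positive cells / Signal: immunofluorescence imaging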
Numbers without * were called inactive; / = no result given; ! = a repeat was not active; [ ] = remark or other dose.

SMILES	miR122 inh	SIRT5 inh	FGF22 binding	S100A4 MyoIIA	E-sel inducer
CO[C@@H]1CC[C@@H]2CCN(C)C(=O)C[C@H](c3ccccc3)CN(C)C(=O)c3cccc(C#N)c3OC[C@@H]1O2	/	25*	0	0	0
O=C(C[C@H]1CC[C@H](NC(=O)Nc2cc(F)ccc2F)[C@H](CO)O1)NCc1ccccn1	3[16.7 µM]	-2	0	-8	0
C[C@@H]1CN([C@@H](C)CO)C(=O)c2cc(C3=CCCCC3)cnc2O[C@@H]1CN(C)S(C)(=O)=O	-4[16.7 µM]	/	/	/	0
C=CCNc1nc(Cl)nc(Nc2ccc([N+](=O)[O-])cc2)n1	/	1	44*	-1	/
C[C@H]1CN([C@@H](C)CO)C(=O)Cc2cc(NC(=O)Cc3cn(C)c4ccccc34)ccc2O[C@H]1CN(C)S(C)(=O)=O	-5[16.7 µM]	0	0	-6	/
CCOc1ccc(NS(=O)(=O)c2cc(OCC(N)=O)c(C)cc2Cl)cc1	14	/	/	/	0
CC(C)(C)OC(=O)NCCOCCOCCNc1ncnc2ccc(Br)cc12	/	2	0	5	/
C[C@@H]1CN([C@@H](C)CO)C(=O)c2cc(NS(=O)(=O)c3cccs3)ccc2O[C@@H](C)CCCCO[C@H]1CN(C)Cc1ccc(C(F)(F)F)cc1	-9[16.7 µM]	15	-1	3	0
Cc1oc(-c2cccc(C(F)(F)F)c2)nc1CN1CCN(c2ccccn2)CC1	-4	7	43*	5	/
CS(=O)(=O)N1CCc2cc(C(=O)NC3CC3)ccc21	/	7	0	-10	27*
COc1cccc(S(=O)(=O)N(C)C[C@H]2Oc3cc(C4=CCCC4)ccc3S(=O)(=O)N([C@H](C)CO)C[C@@H]2C)c1	-6[16.7 µM]	3	0	-6	0
Cc1cc(C)n(-c2ccc(F)cc2)c(=O)c1C(=O)O	2	/	/	/	/
CCOC(=O)C1=C(C)NC(=S)NC1c1ccc(C)s1 (stereo not given)	/	-1	0	-7	/
C[C@@H]1CN([C@H](C)CO)C(=O)CCCn2nncc2CO[C@@H]1CN(C)S(=O)(=O)c1cccc(F)c1	-3	15*!	0	-6	-1
CCC(=O)N1CCC2(CC1)CN(C(=O)Nc1ccc(F)cc1)[C@@H](CO)c1c2c2ccc(OC)cc2n1C	/	4	0	3	-1
COc1cccc(NC(=O)N(C)C[C@@H]2Oc3cc(C#CC4(O)CCCC4)ccc3S(=O)(=O)N([C@@H](C)CO)C[C@H]2C)c1	9[16.7 µM]	0	0	7	0
O=C(OCC(=O)N1CCN(C(=O)c2ccco2)CC1)c1ccccc1	/	-2	0	-6	0
CCCN1C(C)C(C(=O)OCC)=CN(Cc2ccc(Br)cc2)S1(=O)=O (stereo not given)	0	32*	0	0	-2
COc1cc(S(=O)(=O)N2CCOCC2)ccc1NC(=O)COC(=O)/C=C/c1cc(OC)c(OC)c(OC)c1	/	/	43*	-2	1
CC1(C)Cc2ccccc2C(/C(C#N)=N/O)=N1	-26	2	43*	-4	/
CC(=O)NNC(=O)CCn1nnc2ccccc21	-7	-2	44*	0	3
O=c1oc2ccc(Br)cc2cc1-c1nc2ccccc2o1	-4	-1	0	-1	/
O=C(C1CC1)N1CC(=O)N2[C@H](C1)[C@H](c1ccc(C#CC3CCCC3)cc1)[C@@H]2CO	/	-2	/	-5	0
COc1cccc(C(=O)Nc2ccc3c(c2)C(=O)N(C)C[C@@H](OC)[C@@H](C)CN(CCc2ccccc2)[C@@H](C)CO3)c1	/	15*	0	-19	1
CCOC(=O)c1cc(-c2cc(OC)c(OC)c(OC)c2)nc2c1c(=O)[nH]c(=O)n2Cc1ccccc1	/	20*	0	-4	/
SMILES	miR122 inh	SIRT5 inh	FGF22 binding	S100A4 MyoIIA	E-sel inducer
CCCNC(=O)CCCCn1c(=S)[nH]c2c([nH]c3ccc(OC)cc32)c1=O	/	-3	43*	-3	/
Cc1c(C(=O)/C=C/N(C)C)nnn1-c1ccc(Cl)cc1Cl	/	-3	0	-3	/
CCN(C[C@H]1[C@@H](c2ccc(-c3ccccc3)cc2)[C@@H](CO)N1C(C)=O)C(C)=O	/	-1	/	-10	0
Cn1c(=O)c2cc(NC(=O)NCc3ccc(Cl)cc3Cl)ccc2n1Cc1ccc(F)cc1	-1	/	45*	3	0
CCc1nnc(NC(=O)c2cc(OC)c(OC)cc2[N+](=O)[O-])s1	/	-2	0	0	/
Cc1ccc(-c2cc(C(=O)Nc3ccc(S(=O)(=O)Nc4onc(C)c4C)cc3)c3ccccc3n2)cc1	/	0	1.7*	-7	0
CCCC(=O)N1CC2(CCN(C(=O)NC(C)C)CC2)c2c(n(C)c3cc(OC)ccc23)[C@H]1CO	/	/	/	/	0
C[C@H](CO)N1C[C@H](C)[C@@H](CN(C)Cc2ccc(C(=O)Nc3ccccc3N)cc2)Oc2c(NS(=O)(=O)c3cn(C)cn3)cccc2C1=O	/	6	0	-1	/
COc1ccc(C)cc1NC(=O)c1cccc(C(=O)Nc2cc(C)ccc2OC)c1	-17	16*	0	8	0
COc1ccc(OCCNC2CCCC2)cc1	/	-1	0	-1	0
COc1ccc(C#Cc2ccc3c(c2)O[C@@H](CN(C)C(C)=O)[C@H](C)CN([C@@H](C)CO)S3(=O)=O)cc1	15[16.7 µM]	0	0	-8	0
C[C@H]1CN([C@@H](C)CO)C(=O)Cc2cc(NS(=O)(=O)c3ccc(Cl)cc3)ccc2O[C@@H]1CN(C)C(=O)Nc1ccc2c(c1)OCO2	-3[16.7 µM]	/	/	/	1
C=CCn1c(C)cc(C2=NNC(=Nc3ccc(C)cc3)SC2)c1C	-3	5	43*	6	/
Cc1noc(C)c1S(=O)(=O)Nc1ccc2c(c1)C(=O)N([C@H](C)CO)C[C@@H](C)[C@H](CN(C)Cc1ccc(C(F)(F)F)cc1)OCCCC[C@H](C)O2	-7[16.7 µM]	18*	0	-8	0
CNC(=O)[C@@]1(Cc2ccccc2)C=C[C@@H](C)N1C(=O)OC	/	/	-1	-9	1
COCC(=O)Nc1ccc2c(c1)[C@@H]1C[C@@H](CC(=O)NC3CCCC3)O[C@H](CO)[C@@H]1O2	2[16.7 µM]	-1	0	-1	0
Cc1noc(C)c1S(=O)(=O)N(C)C[C@H]1Oc2ccc(NS(=O)(=O)c3ccccc3)cc2CC(=O)N([C@H](C)CO)C[C@@H]1C	-1[16.7 µM]	0	0	-8	-1
C/C(=N\NC(=O)c1cccc(F)c1)c1cccc(NC(=O)c2ccc(F)cc2)c1	/	-1	43*	3	/
C[C@H](CO)N1C[C@H](C)[C@@H](CN(C)Cc2ccc(C(F)(F)F)cc2)OCCCC[C@H](C)Oc2ccc(NS(=O)(=O)c3cccs3)cc2C1=O	6[16.7 µM]	21*	0	37	0
C[C@@H]1CN([C@H](C)CO)C(=O)Cc2cc(NS(=O)(=O)c3ccc(Cl)cc3)ccc2O[C@@H]1CN(C)Cc1ccc(Cl)c(Cl)c1	-12[16.7 µM]	16*	0	-12	-1

Compound activity from PubChem BioAssay.
